Assay outcomes from PubChem BioAssay.
TRPC4 block = TRPC4 (mouse) channel inhibition | HEK293 TRPC4beta/mu-opioid, DAMGO-evoked Fluo4 calcium flux; active compounds read low | B-score at 10 µM | AID 2247 | hit rate 0.39% among 300,000;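 active means B-score over 3 SD under the library average, no early fluorescence shift, positive overall ratio signal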
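Material: HEK293 cells with stable TRPC4beta plus mu-opioid receptor expression / Probe or stimulus: DAMGO in two steps, submaximal then maximal / Compound: single concentration per test compound / Technique: kinetic Fluo4 fluorescence imaging of calcium influx / Read-out: per-well B score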
TRPC6 inhibitor = blocks the mouse TRPC6 cation channel. Q61143. HEK293-TRPC6, membrane potential dye, ACh-evoked depolarization; active compounds read low. B-score at 10 µM. hit rate 1.1% among 310,000. AID 2553;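 active means B-score under library mean minus 3 SD, initial fluorescence not abnormally high, positive integrated signal ratio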;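 further: B-score derived from integrated fluorescence ratio over the kinetic read; more negative B-score means stronger inhibition of depolarization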
Target sequence (Q61143 whole entry, looked up): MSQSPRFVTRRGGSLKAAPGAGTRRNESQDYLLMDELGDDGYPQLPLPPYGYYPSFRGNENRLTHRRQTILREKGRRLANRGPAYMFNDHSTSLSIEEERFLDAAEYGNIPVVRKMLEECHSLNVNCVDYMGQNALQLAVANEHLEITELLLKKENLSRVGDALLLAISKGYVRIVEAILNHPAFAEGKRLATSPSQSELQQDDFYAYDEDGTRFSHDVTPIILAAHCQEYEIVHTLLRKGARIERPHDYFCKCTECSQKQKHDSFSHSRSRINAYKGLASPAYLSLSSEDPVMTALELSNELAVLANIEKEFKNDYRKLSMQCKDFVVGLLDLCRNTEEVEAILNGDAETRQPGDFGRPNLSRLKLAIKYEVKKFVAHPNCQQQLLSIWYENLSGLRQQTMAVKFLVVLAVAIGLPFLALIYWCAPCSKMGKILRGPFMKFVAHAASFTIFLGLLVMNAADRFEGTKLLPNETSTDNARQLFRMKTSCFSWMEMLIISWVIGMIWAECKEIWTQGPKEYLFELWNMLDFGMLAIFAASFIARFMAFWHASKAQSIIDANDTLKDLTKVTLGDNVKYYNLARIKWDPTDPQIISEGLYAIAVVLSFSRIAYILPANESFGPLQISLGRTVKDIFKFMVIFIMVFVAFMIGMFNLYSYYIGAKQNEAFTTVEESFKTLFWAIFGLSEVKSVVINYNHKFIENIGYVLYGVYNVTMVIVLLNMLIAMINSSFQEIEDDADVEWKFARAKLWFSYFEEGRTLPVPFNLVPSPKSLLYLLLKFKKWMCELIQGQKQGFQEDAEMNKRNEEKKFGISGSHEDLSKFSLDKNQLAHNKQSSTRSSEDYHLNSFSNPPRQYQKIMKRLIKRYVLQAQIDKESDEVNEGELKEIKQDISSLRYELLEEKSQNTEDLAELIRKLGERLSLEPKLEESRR
TRPC4 potent = allosterically enhances the mouse TRPC4 cation channel; Q9QUQ5; B-score at 10 µM; HEK293 TRPC4beta/mu-opioid, DAMGO EC20, Fluo-4 Ca2+ flux; active compounds read high; AID 2227; hit rate 0.42% among 310,000;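 active means B-score of calcium response area above 5 SD of library B-scores, with initial fluorescence ratio within 5 SD of library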;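 further: B-score of integrated fluorescence ratio over time as area under calcium response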
TRPC4 agonist = TRPC4 (mouse) channel activation | HEK293 TRPC4beta/mu-opioid, Fluo4 calcium fluorescence; active compounds read high | B-score at 10 µM | hit rate 0.49% among 310,000;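 active means B-score above 5 SD of library B-scores, and initial fluorescence ratio not above library mean plus 5 SD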;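 further: positive B-score marks a calcium rise read as TRPC4 activation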
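System – HEK293 cells stably co-expressing mouse TRPC4beta and mu-opioid receptor · Signal – Fluo4 calcium-sensitive dye fluorescence, kinetic, 1 Hz baseline · Benchmarks – buffer (low) and maximal DAMGO (high) · Read-out – B score of integrated fluorescence ratio per well · Incubation – dye loading 45 min room temperature, 110 s kinetic read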
TRPC6 act = activates the mouse TRPC6 cation channel. B-score at 10 µM. HEK293-TRPC6 membrane potential dye fluorescence; active compounds read high. AID 2550. hit rate 0.13% among 310,000;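 active means B-score of the integrated fluorescence ratio above library mean plus 3 SD, and starting fluorescence ratio within library mean plus 5 SD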;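 further: higher score means more depolarization so channel activation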
* hit, by the source's call; i = inactive. Shown are actives, neighbours in structure and some others; about 2.3% of the full set was active somewhere.

SMILES	TRPC4 block	TRPC6 inhibitor	TRPC4 potent	TRPC4 agonist	TRPC6 act
CCc1ccc(NC(=O)CSc2nc3ccccc3nc2N2CCCC2)cc1	i	i	i	i	i
Cc1cc(C)c2c(=O)n(CC(=O)Nc3cccc(Cl)c3C)sc2n1	i	i	16*	i	i
CCOC(=O)c1c(C)[nH]c(C)c1S(=O)(=O)NCC1CCN(Cc2ccccc2OC)CC1	i	i	i	i	i
CC(=O)[C@@H]1[C@@H]2C(=O)N(c3ccc(F)c(Cl)c3)C(=O)[C@@H]2C2c3ccccc3C=CN21 (stereo partly drawn)	-7*	i	i	i	i
Cc1oc2c(c1C(=O)O)C(=O)c1ccccc1C2=O	i	i	i	i	i
COC(=O)/C(C#N)=C/c1c[nH]c2ccccc12	i	i	i	i	i
Nc1c2c(nc3sc4c(c13)CCCC4)-c1ccccc1CC2	i	i	i	i	i
Clc1ccccc1OCCCn1ccnc1	i	i	i	i	i
CN(C)C(CNC(=S)Nc1cccc(Cl)c1)c1ccccc1 (stereo not drawn)	i	i	i	220*	i
COC1=C(Nc2ccccc2)C(=O)c2ccccc2C1=O	i	i	13*	i	i
CCOC(=O)C1(Cc2cccc(OC)c2)CCN(CC2CC=CCC2)CC1 (stereo not drawn)	-5*	i	i	i	i
CCc1cc(=O)oc2c(C)c(OC(C)C(=O)NC3CC(C)(C)NC(C)(C)C3)ccc12 (stereo not drawn)	i	i	i	i	i
COc1ccccc1NC(=O)CCN1C(=O)c2ccccc2S1(=O)=O	i	i	i	i	i
COc1cc(C2NC(=S)NC(C)=C2C(=O)Nc2cc(C)cc(C)c2)ccc1O (stereo not drawn)	i	i	10*	i	i
O=C(c1nc2ccccn2c1CNCCn1ccc2ccccc21)N1CCOCC1	i	i	i	i	i
O=C(C1CCCN(S(=O)(=O)c2cc(Cl)ccc2Cl)C1)N1CCOCC1 (stereo not drawn)	i	i	i	i	i
Cc1cc(C)c(C(=O)c2ccc(C(=O)N(C(C)C)C(C)C)cc2)c(C)c1	i	i	10*	i	i
COC(=O)c1ccccc1NC(=O)CN1CCC(NC(=O)c2ccc(C)cc2)CC1	i	i	i	i	i
COc1ccc(NS(=O)(=O)c2csc(C(N)=O)c2)cc1OC	i	i	16*	i	i
CCOc1ccc(-n2c(=S)sc3c(=O)[nH]c(SCC(=O)C(C)(C)C)nc32)cc1	i	i	i	i	i
Cc1ccc(S(=O)(=O)N(Cc2ccccc2)Cc2ccco2)cc1	i	i	14*	i	i
Cc1ccccc1OCCNc1cc(N2CCNCC2)ccc1[N+](=O)[O-]	i	-7.9*	14*	i	i
CCCCCCn1c(N2CCN(c3ccccc3)CC2)nc2c1c(=O)n(C)c(=O)n2C	i	i	94*	i	i
CCC(CC)c1nnc(NC(=O)c2c(C)nn(Cc3ccccc3Cl)c2C)s1	i	i	21*	i	i
O=C(Nc1cccc(Cl)c1)N1CCN(C/C=C/c2ccccc2)CC1	i	i	26*	i	i
SMILES	TRPC4 block	TRPC6 inhibitor	TRPC4 potent	TRPC4 agonist	TRPC6 act
CCOc1ccc(N2CC(C(=O)NCc3nnnn3-c3ccc(C)c(C)c3)CC2=O)cc1 (stereo not drawn)	i	i	i	i	i
O=C(c1ccc(CN2CCc3ccccc3C2)cc1)N1CCN(c2ccc(F)cc2)CC1	i	i	i	i	i
Cc1ccc(C)c(OCC(=O)Nc2ccccc2C(=O)N2CCOCC2)c1	i	i	i	i	i
CN1/C(=C\C(=O)C[n+]2ccc3ccccc3c2)C(C)(C)c2ccccc21	-6*	i	i	i	i
CCn1ncc(Br)c1C(=O)Nc1cc([N+](=O)[O-])ccc1C	i	i	i	i	i
COCCNc1nc(-c2ccccc2)nc2ccccc12	-5*	i	i	i	i
CCN(CC)CCOC(=O)c1cccc(Br)c1	i	i	27*	i	i
Cc1c(Cl)ccc(S(=O)(=O)NCCCn2ccnc2)c1Cl	i	i	i	50*	i
CCSc1nc2sc3c(c2c(=O)n1-c1ccccc1)CCN(C)C3	i	i	i	i	i
CN(CCc1ccccn1)C(=O)CC1C(=O)NCCN1Cc1ccc(-c2ccccc2)cc1 (stereo not drawn)	i	i	i	160*	i
CCCCc1nnc(NC(=O)CSc2nc(O)c(Cc3ccccc3)c(=O)[nH]2)s1	i	i	i	i	i
COc1ccccc1NS(=O)(=O)c1cccc(C(=O)NC2CCN(Cc3ccccc3)CC2)c1	-8*	i	i	52*	i
COc1ccc(CN2CCCC(C(=O)c3cccc(OC(C)C)c3)C2)cc1Cn1cccn1 (stereo not drawn)	i	i	i	i	i
Cc1cc([N+](=O)[O-])ccc1NCc1ccccc1	-7*	i	i	i	i
Clc1cccc(-c2nc(NCCN3CCOCC3)c3ccccc3n2)c1	i	i	i	i	i
CCOCCCNC(=S)N1CCCN(c2nc3cc(C)c(C)cc3cc2C#N)CC1	i	i	i	i	i
COc1ccc([N+](=O)[O-])cc1NCc1ccco1	-6*	i	i	i	i
Cc1cc(NC(=O)Nc2cccc(Cl)c2)n(-c2ccccn2)n1	i	-5.2*	i	i	i
CCCn1c(CN2CCN(c3cccc(Cl)c3)CC2)nc2c1c(=O)n(C)c(=O)n2C	i	i	12*	i	i
CC(Oc1ccc(Cl)cc1Cl)c1nc(-c2ccccn2)no1 (stereo not drawn)	-6*	i	i	i	i
Cc1ccc(CN2CCN(C(=O)CCC(=O)Nc3nnc(C(C)C)s3)CC2)c(C)c1	i	i	i	i	i
Cc1ccc(Cn2c(=N)c(C(=O)NCC3CCCO3)cc3c(=O)n4cccc(C)c4nc32)cc1 (stereo not drawn)	i	i	i	i	i
O=C(O)CCN1CCN(S(=O)(=O)c2ccc3ccccc3c2)CC1	i	i	i	i	i
Cc1sc(NC(=O)c2ccco2)c(C(c2ccc(F)cc2)N2CCN(C)CC2)c1C (stereo not drawn)	i	i	34*	i	i
CCOc1ccc(C(C(=O)NCC2CCCO2)N(Cc2ccccc2)C(=O)c2snc(C(N)=O)c2N)cc1 (stereo not drawn)	i	i	i	i	i
